Experimental data collected from several papers.
Compare with care: the assays were run in different laboratories.
Target: Mitogen-activated protein kinase kinase kinase 9 (MAP3K9, Homo sapiens, UniProt P80192)
Read-out: enzyme activity
Mode: inhibitor

For `FC(F)c1nc2ccccc2n1-c1nc(N2CCOCC2)nc(N2CCOCC2)n1`, the remaining activity was 86% (10 µM).
`O=C(Nc1cnn(-c2csc(C(=O)NC3COC3)c2)c1)Nc1c(F)cccc1Cl` gave a remaining activity of 88.5% (5 µM).
With `CC(C)(C)c1nc2c(s1)c1nc(N)ncc1c1ccc(NS(=O)(=O)c3c(F)cccc3F)c(F)c12` the remaining activity was 66% (radiometric; 1 µM).
`Cc1nn(CC(F)(F)F)cc1Nc1ncc(Br)c(NCCc2cnc[nH]2)n1` gave a remaining activity of 30% (radiometric; 1 µM).
The remaining activity of `COc1cc(Nc2cnc(C#N)c(O[C@H](C)CN(C)C)n2)ncc1-c1cnn(C)c1` is reported as 48% (radiometric; 10 µM).
`Cc1cnc(NC2CCOCC2)nc1-n1cnc(C(=O)NC(CN)c2cc(F)cc(Cl)c2)c1` (stereo not shown) has a remaining activity of 94% (radiometric; 1 µM).
`Cc1ccc(C(=O)Nc2ccc(CN3CCN(C)CC3)c(C(F)(F)F)c2)cc1C#Cc1cnc2cccnn12` gave a remaining activity of 96% (23.5 nM).
With `CC(C)(C)c1nc(-c2cccc(NS(=O)(=O)c3c(F)cccc3F)c2F)c(-c2ccnc(N)n2)s1` the remaining activity was 70% (radiometric; 1 µM).
The remaining activity of `O=C(NCCCNc1ccnc(Nc2cccc(NC(=O)N3CCCC3)c2)n1)C1CCC1` is reported as 79% (radiometric; 1 µM).
`Oc1cccc(-c2nc(N3CCOCC3)c3oc4ncccc4c3n2)c1` gave a remaining activity of 65% (10 µM).
For `CC(C)(O)[C@H]1CC[C@H](Nc2ccc3ncc(-c4cccc(C(F)(F)F)c4)n3n2)CC1`, the remaining activity was 77% (1 µM).
`NS(=O)(=O)c1ccc(CNc2ccnc(Nc3cccc(CN4CCOCC4)c3)n2)cc1` gave a remaining activity of 81% (radiometric; 1 µM).
For `Cc1sc(C(=O)NC2COC2)cc1-n1cc(NC(=O)Nc2c(F)cccc2Cl)cn1`, the remaining activity was 87.5% (10 µM).
With `CN1CCc2cc(Nc3ncc(C4CC4)c(NCCCNC(=O)C4CCC4)n3)ccc2C1` the remaining activity was 14% (radiometric; 1 µM).
`COc1cc(Cl)c(C(=O)N[C@@H](CN[C@H]2CC[C@@H](N)CC2)Cc2ccc(C#N)cc2)cc1-c1ccc(CN[C@H](C)c2ccc(C)cc2)o1` gave a remaining activity of 97% (1 µM).
`Cc1nn(CC(F)(F)F)cc1Nc1ncc(C2CC2)c(NCc2ccc(S(N)(=O)=O)cc2)n1` gave a remaining activity of 90% (radiometric; 1 µM).
`CCCOc1ccc(OC)c(F)c1C(=O)c1ccc(C(=O)N[C@@H]2CNC[C@H]2NC(=O)c2ccc3[nH]ncc3c2)cc1` has a remaining activity of 32% (10 µM).
For `Cc1nn(CC(F)(F)F)cc1Nc1nccc(NCc2ccc(S(N)(=O)=O)cc2)n1`, the remaining activity was 97% (radiometric; 1 µM).
The remaining activity of `CCN(CC)c1ccc(C2=NNC(=O)CC2C)cc1[N+](=O)[O-]` (stereo not shown) is reported as 100% (10 µM).
